ChEMBL document CHEMBL1124609, “Synthesis and anticonvulsant properties of 2,3,3a,4-tetrahydro-1H-pyrrolo[1,2-a]benzimidazol-1-ones” (J Med Chem, 1989)

Assays:
Mus musculus [1] = species: Mus musculus; test: Anticonvulsant activity against audiogenic seizures in DBA/2 mice; type: functional
Outline: (§1)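 DBA/2 mice of either sex (6-12 g, 21-25 days old), dosed ip in 80% DMSO/20% distilled water. 45 min later exposed to a mixed-frequency 109-dB sound for up to 60 s. Latency to and incidence of wild running, clonus, tonus and respiratory arrest were scored. ED50 (±95% confidence limits) by Litchfield and Wilcoxon.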

Rattus norvegicus [2] = species: Rattus norvegicus; test: Anticonvulsant activity against maximal electroshock seizures(MES) in rats; type: functional
Outline: (§2)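 Adult male Wistar rats (200-250 g), groups of 10, dosed ip in 80% DMSO/20% distilled water. 60 min later a 50-mA, 60-Hz alternating current was given through ear electrodes for 0.2 s. Protection was absence of tonic hind limb extension. ED50 (±95% confidence limits) by Litchfield and Wilcoxon.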

[3] = Relative lipophilicity; type: physicochemical; conditions: reversed-phase TLC, acetone/water 2:1
Outline: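 Reversed-phase TLC on silanized silica gel plates dried 1 h at 105 °C, with acetone/water 2:1 v/v as mobile phase. Compounds were applied from chloroform solution (3 mg/mL). Rf is the mean of five runs with different plate positions, and RM = log[(1/Rf) - 1].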

Mus musculus [4] = species: Mus musculus; test: Compound was tested for its activity against clonic seizures phase in […] mice; Completely protected; type: functional; outline: as §1
Rattus norvegicus [5] = species: Rattus norvegicus; test: Compound was tested for its activity against tonic hind limb extension in MES test in rats; Completely antagonized; type: functional, Hindlimb; outline: as §2

| SMILES | RM [3] | ED50 (Mus musculus [1]) [µmol/kg] | ED50 (Rattus norvegicus [2]) [µmol/kg] | Activity (Mus musculus [4]) [µM/kg] | Activity (Rattus norvegicus [5]) [µM/kg] |
| --- | --- | --- | --- | --- | --- |
| CCCC(CCC)C(=O)O [VALPROIC ACID] |  | 1230 | 1890 |  |  |
| O=C1CCC2(c3ccccc3)Nc3cc(Cl)ccc3N12 (centres undefined) | -0.007 | 95.9 | 126 |  |  |
| O=C1CCC2(c3ccccc3)Nc3ccccc3N12 (centres undefined) | -0.131 | 161 | 200 |  |  |
| O=C1CCC2(c3ccc(Cl)cc3)Nc3ccccc3N12 (centres undefined) | -0.033 | 166 | 234 |  |  |
| O=C1NC(=O)C(c2ccccc2)(c2ccccc2)N1 [PHENYTOIN] |  | 19.8 | 55.5 |  |  |
| Cc1ccc2c(c1)N1C(=O)CCC1(C)N2 (centres undefined) | -0.279 | 122 | 197 |  |  |
| O=C1CCC2(c3ccc(Cl)cc3)Nc3cc(Cl)ccc3N12 (centres undefined) | 0.068 | 143 | 281 |  |  |
| Cc1ccc2c(c1)NC1(C)CCC(=O)N21 (centres undefined) | -0.284 | 97.7 | 141 |  |  |
| CC12CCC(=O)N1c1cc([N+](=O)[O-])ccc1N2 (centres undefined) | -0.237 | > 600 | > 600 |  |  |
| O=C1CCC2(c3ccc(Cl)cc3)Nc3ccc(Cl)cc3N12 (centres undefined) | 0.073 | 347 | 501 |  |  |
| O=C1CCC2(c3ccc(F)cc3)Nc3ccc(Cl)cc3N12 (centres undefined) | 0.028 | 178 | 198 |  |  |

Now from value to molecule, other results behind:

| RM [3] | SMILES | ED50 (Mus musculus [1]) [µmol/kg] | ED50 (Rattus norvegicus [2]) [µmol/kg] | Activity (Mus musculus [4]) [µM/kg] | Activity (Rattus norvegicus [5]) [µM/kg] |
| --- | --- | --- | --- | --- | --- |
| -0.084 | O=C1CCC2(c3ccc(F)cc3)Nc3ccccc3N12 (centres undefined) | 356 | 575 |  |  |
| -0.187 | CC12CCC(=O)N1c1ccc([N+](=O)[O-])cc1N2 (centres undefined) | > 600 | > 600 |  |  |
| 0.019 | O=C1CCC2(c3ccc(F)cc3)Nc3cc(Cl)ccc3N12 (centres undefined) | 87.3 | 105 |  |  |
| -0.167 | CC12CCC(=O)N1c1ccc(Cl)cc1N2 (centres undefined) | 79.4 | 88.2 |  |  |
| -0.005 | O=C1CCC2(c3ccccc3)Nc3ccc(Cl)cc3N12 (centres undefined) | 179 | 271 |  |  |
| -0.162 | CC12CCC(=O)N1c1cc(Cl)ccc1N2 (centres undefined) | 148 | 234 |  |  |
| -0.341 | CC12CCC(=O)N1c1ccccc1N2 (centres undefined) | 26.3 | 35.5 | 100 | 200 |
